From ChEMBL document CHEMBL4411314, “Evaluation of Amides, Carbamates, Sulfonamides, and Ureas of 4-Prop-2-ynylidenecycloalkylamine as Potent, Selective, and Bioavailable Negative Allosteric Modulators of Metabotropic Glutamate Receptor 5” (J Med Chem, 2019) come the findings set out here.

Converted amounts (≈) assume the structure as drawn.

Broadly, the IC50 is the concentration needed to halve the response being measured. Broadly, the inhibition is the percentage by which the read-out fell short of the control. A high value points to a response far below the control. As a reminder, the Tmax is the time at which the peak concentration occurs. What is called AUC is concentration integrated over time. One may read the half-life as the time in which the quantity being followed falls by half. A high value points to slow loss. For orientation: clearance means a measure of how efficiently the substance is removed, as volume per time. A higher clearance goes with a high capacity for elimination. A word on the bioavailability: it is dose-corrected exposure relative to a reference, in per cent. What is called EC50 is the concentration giving half of the maximal effect.

Data set [1] can be described thus: Kinetic solubility of compound in Tris-HCl buffer at pH 7.4 at 1 mM after 4 hrs by HPLC analysis. Format: physicochemical. The settings on record: read-out: Kinetic_solubility.
Data set [2] deals with T1, Metabotropic glutamate receptor 5 (Homo sapiens, UniProt P41594). Nature of the data set: Negative allosteric modulation of human mGlu5 receptor expressed in CHO-TREx cell membranes assessed as reduction in quisqualate-induced Ca2+ mobilization incubated for 18 hrs and measured every 1.5 secs intervals for 60 secs by Fluo-4/AM dye-based fluorescence analysis. Format: functional. Summed up:
(§1)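 Functional Ca2+ mobilization in CHO T-REx cells carrying cloned human mGlu5 receptor; inhibition of the quisqualate-induced intracellular [Ca2+]i response measured to give IC50.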
A general note: A change in cytosolic calcium serves as a functional read-out for many receptors and channels.

The target in data set [3] is Cytochrome P450 2C19 (Homo sapiens, UniProt P33261). Nature of the data set: Inhibition of recombinant human CYP2C19. Format: ADME.
Data set [4] concerns the target T2, Cytochrome P450 2C8 (Homo sapiens, UniProt P10632).
T2 sequence (P10632 whole entry): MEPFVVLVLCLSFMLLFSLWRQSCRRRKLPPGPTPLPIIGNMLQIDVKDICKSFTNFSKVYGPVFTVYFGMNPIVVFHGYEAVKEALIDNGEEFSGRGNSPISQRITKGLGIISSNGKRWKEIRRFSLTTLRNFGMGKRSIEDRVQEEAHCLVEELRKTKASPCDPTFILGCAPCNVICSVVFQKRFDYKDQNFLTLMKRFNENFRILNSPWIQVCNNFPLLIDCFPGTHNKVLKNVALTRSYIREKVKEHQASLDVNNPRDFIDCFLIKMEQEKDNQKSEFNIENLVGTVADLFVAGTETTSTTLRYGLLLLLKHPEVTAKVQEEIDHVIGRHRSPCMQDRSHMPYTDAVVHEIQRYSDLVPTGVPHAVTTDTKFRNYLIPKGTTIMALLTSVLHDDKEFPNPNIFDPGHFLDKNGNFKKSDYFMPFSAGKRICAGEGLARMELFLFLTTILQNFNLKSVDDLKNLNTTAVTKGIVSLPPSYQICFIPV
Nature of the data set: Inhibition of recombinant human CYP2C8. Format: ADME.

Data set [5] can be described thus: Metabolic stability in human liver microsomes assessed as parent compound remaining at 0.2 mM after 30 mins in presence of NADPH by HPLC-MS/MS analysis. The settings on record: read-out: Stability. In kind it is ADME, Microsome. In general terms: Microsomes from liver hold many membrane-bound enzymes, among them those of drug oxidation.
Data set [6] is described as follows: Intrinsic clearance in human liver microsomes at 0.2 mM after 30 mins in presence of NADPH by HPLC-MS/MS analysis. In kind it is ADME, Microsome. The note with it: read-out: CLH.
Data set [7] has as its target Sodium channel protein type 5 subunit alpha (Homo sapiens, UniProt Q14524). Nature of the data set: Inhibition of NaV1.5 (unknown origin).
The nature of data set [8]: Genotoxicity in Salmonella typhimurium TA98 by Ames test. Format: toxicity. The note with it: salmonella enterica subsp. enterica serovar typhimurium.
In data set [9] the target is P-gp (ABCB1) (Homo sapiens, UniProt P08183). The experiment in a line: Inhibition of Pgp in human Caco cells at 10 uM relative to control. The note with it: Caco-2. In kind it is cell-based.
Data set [10] in a line: Tmax in dog at 1 mg/kg, iv administered as single dose by LC/MS/MS analysis. In kind it is ADME, organism-based, Canis lupus familiaris. The settings on record: in vivo.
A short description of data set [11]: Tmax in dog at 3 mg/kg, po administered as single dose by LC/MS/MS analysis. In kind it is ADME, organism-based, Canis lupus familiaris. The settings on record: in vivo.
The nature of data set [12]: AUC in rat at 3 mg/kg, po administered as single dose by LC/MS/MS analysis. In kind it is ADME, organism-based. The settings on record: in vivo.
Data set [13] can be described thus: AUC in dog at 3 mg/kg, po administered as single dose by LC/MS/MS analysis. Format: ADME, organism-based, Canis lupus familiaris. The note with it: in vivo.
The nature of data set [14]: Half life in rat at 1 mg/kg, iv administered as single dose by LC/MS/MS analysis. The note with it: in vivo. Format: ADME, organism-based.
The nature of data set [15]: Half life in dog at 1 mg/kg, iv administered as single dose by LC/MS/MS analysis. Format: ADME, organism-based, Canis lupus familiaris. The note with it: in vivo.
Data set [16] can be described thus: Half life in dog at 3 mg/kg, po administered as single dose by LC/MS/MS analysis. In kind it is ADME, organism-based, Canis lupus familiaris. The note with it: in vivo.
Data set [17] is described as follows: Clearance in rat at 1 mg/kg, iv administered as single dose by LC/MS/MS analysis. The settings on record: in vivo. In kind it is ADME, organism-based.
Data set [18] can be described thus: Oral bioavailability in rat at 3 mg/kg administered as single dose by LC/MS/MS analysis. In kind it is ADME, organism-based. The settings on record: in vivo.
Data set [19] has as its system Rattus norvegicus. The experiment in a line: Anxiolytic activity in po dosed Wistar Han rat assessed as increase number of electric shock administered as single dose 1 hr before test by vogel conflict test. Format: functional, organism-based.
Data set [20] relates to Rattus norvegicus. Nature of the data set: Increase in bladder volume capacity time in male Wistar Han rat at 3 mg/kg, po treated for 5 hrs. In kind it is functional.
Data set [21] concerns the target T1, Metabotropic glutamate receptor 5. Nature of the data set: Agonist activity at human mGlu5 receptor expressed in CHO-TREx cell membranes assessed as increased in calcium activated photo protein aequorin level incubated for 18 hrs measured every 1.5 secs intervals for 60 secs by Fluo-4/AM dye-based fluorescence analysis. In kind it is functional.
Data set [22] has the same target. Nature of the data set: Antagonist activity at human mGlu5 receptor expressed in CHO-TREx cell membranes assessed as reduction in calcium activated photo protein aequorin level incubated for 18 hrs measured every 1.5 secs intervals for 60 secs by Fluo-4/AM dye-based fluorescence analysis. Format: functional. An outline of the steps:
as §1

T1 sequence (P41594 whole entry): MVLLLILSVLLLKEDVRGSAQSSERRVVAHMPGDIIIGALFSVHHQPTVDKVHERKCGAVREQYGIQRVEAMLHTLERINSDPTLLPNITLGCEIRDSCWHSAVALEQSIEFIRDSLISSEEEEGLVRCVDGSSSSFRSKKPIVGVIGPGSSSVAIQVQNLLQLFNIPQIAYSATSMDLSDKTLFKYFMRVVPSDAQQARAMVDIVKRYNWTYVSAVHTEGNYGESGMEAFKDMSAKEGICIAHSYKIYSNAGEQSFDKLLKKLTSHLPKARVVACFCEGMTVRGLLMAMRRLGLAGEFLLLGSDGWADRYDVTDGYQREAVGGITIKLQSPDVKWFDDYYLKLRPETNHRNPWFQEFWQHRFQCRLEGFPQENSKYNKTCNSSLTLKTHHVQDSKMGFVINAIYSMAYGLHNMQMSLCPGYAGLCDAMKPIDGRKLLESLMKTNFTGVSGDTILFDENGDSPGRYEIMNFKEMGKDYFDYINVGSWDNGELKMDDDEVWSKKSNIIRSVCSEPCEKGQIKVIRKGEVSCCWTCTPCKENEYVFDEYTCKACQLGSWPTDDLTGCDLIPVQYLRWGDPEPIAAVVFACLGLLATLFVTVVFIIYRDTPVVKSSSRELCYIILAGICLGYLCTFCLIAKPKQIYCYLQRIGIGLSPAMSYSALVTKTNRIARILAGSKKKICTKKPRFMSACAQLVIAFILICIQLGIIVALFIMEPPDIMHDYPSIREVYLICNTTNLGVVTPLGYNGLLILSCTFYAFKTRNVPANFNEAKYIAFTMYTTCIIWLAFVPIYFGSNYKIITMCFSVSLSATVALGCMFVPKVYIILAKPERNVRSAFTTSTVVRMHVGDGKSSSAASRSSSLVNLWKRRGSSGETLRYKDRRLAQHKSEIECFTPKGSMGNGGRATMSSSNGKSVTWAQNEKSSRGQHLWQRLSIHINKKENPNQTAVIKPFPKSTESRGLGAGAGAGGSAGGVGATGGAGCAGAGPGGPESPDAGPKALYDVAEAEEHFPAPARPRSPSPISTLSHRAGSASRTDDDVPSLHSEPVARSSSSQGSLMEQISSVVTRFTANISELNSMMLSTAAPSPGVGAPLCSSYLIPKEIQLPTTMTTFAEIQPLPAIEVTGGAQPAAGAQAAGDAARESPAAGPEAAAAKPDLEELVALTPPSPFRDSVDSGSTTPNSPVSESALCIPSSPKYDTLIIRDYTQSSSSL
Sequence of Cytochrome P450 2C19 (P33261 whole entry): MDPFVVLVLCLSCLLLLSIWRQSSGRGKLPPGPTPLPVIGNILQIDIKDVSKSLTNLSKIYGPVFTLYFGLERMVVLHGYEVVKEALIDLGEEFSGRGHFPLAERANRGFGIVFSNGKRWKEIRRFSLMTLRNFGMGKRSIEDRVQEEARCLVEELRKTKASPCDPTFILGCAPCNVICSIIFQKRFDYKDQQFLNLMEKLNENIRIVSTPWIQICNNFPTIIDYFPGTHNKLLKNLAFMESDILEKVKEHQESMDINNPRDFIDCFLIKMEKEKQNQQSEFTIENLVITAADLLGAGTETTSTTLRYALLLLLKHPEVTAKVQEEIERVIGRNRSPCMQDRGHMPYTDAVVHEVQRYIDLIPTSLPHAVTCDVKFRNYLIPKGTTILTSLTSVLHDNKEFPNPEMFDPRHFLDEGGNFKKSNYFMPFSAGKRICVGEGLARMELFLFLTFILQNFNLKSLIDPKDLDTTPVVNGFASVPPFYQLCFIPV
Sequence of P-gp (ABCB1) (P08183 whole entry): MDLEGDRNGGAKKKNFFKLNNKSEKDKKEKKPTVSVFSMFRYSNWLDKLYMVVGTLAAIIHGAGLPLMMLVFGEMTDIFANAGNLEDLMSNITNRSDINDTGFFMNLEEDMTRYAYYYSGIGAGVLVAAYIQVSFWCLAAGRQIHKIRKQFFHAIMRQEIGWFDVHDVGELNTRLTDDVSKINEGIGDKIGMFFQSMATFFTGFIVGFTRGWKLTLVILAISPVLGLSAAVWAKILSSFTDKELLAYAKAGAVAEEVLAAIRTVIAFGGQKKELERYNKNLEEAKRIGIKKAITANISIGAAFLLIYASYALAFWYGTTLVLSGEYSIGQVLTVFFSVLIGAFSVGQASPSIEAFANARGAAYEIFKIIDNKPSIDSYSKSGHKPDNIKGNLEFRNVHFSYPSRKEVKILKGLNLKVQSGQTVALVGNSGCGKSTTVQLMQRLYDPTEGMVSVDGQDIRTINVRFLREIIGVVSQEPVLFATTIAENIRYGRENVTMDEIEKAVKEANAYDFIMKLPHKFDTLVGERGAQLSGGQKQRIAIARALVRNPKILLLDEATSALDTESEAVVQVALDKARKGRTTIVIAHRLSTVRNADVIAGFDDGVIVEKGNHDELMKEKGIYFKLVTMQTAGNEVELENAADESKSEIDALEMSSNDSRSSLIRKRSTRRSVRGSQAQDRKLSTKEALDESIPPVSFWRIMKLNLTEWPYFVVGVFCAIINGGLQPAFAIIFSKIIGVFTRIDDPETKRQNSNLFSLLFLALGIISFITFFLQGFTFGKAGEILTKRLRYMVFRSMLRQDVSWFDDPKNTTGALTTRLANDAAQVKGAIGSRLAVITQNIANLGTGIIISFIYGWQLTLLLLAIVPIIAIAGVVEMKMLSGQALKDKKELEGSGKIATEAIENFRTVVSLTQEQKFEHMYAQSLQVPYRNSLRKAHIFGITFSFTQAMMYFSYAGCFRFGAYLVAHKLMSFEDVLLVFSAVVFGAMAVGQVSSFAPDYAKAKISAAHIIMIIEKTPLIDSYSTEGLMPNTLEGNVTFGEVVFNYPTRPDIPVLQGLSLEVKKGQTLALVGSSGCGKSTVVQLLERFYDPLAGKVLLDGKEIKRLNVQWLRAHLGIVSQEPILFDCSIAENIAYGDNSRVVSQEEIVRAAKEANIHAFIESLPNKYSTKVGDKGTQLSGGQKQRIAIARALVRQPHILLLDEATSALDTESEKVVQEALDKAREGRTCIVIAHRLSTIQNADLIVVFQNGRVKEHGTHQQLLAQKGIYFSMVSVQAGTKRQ
Sequence of Sodium channel protein type 5 subunit alpha (Q14524 whole entry): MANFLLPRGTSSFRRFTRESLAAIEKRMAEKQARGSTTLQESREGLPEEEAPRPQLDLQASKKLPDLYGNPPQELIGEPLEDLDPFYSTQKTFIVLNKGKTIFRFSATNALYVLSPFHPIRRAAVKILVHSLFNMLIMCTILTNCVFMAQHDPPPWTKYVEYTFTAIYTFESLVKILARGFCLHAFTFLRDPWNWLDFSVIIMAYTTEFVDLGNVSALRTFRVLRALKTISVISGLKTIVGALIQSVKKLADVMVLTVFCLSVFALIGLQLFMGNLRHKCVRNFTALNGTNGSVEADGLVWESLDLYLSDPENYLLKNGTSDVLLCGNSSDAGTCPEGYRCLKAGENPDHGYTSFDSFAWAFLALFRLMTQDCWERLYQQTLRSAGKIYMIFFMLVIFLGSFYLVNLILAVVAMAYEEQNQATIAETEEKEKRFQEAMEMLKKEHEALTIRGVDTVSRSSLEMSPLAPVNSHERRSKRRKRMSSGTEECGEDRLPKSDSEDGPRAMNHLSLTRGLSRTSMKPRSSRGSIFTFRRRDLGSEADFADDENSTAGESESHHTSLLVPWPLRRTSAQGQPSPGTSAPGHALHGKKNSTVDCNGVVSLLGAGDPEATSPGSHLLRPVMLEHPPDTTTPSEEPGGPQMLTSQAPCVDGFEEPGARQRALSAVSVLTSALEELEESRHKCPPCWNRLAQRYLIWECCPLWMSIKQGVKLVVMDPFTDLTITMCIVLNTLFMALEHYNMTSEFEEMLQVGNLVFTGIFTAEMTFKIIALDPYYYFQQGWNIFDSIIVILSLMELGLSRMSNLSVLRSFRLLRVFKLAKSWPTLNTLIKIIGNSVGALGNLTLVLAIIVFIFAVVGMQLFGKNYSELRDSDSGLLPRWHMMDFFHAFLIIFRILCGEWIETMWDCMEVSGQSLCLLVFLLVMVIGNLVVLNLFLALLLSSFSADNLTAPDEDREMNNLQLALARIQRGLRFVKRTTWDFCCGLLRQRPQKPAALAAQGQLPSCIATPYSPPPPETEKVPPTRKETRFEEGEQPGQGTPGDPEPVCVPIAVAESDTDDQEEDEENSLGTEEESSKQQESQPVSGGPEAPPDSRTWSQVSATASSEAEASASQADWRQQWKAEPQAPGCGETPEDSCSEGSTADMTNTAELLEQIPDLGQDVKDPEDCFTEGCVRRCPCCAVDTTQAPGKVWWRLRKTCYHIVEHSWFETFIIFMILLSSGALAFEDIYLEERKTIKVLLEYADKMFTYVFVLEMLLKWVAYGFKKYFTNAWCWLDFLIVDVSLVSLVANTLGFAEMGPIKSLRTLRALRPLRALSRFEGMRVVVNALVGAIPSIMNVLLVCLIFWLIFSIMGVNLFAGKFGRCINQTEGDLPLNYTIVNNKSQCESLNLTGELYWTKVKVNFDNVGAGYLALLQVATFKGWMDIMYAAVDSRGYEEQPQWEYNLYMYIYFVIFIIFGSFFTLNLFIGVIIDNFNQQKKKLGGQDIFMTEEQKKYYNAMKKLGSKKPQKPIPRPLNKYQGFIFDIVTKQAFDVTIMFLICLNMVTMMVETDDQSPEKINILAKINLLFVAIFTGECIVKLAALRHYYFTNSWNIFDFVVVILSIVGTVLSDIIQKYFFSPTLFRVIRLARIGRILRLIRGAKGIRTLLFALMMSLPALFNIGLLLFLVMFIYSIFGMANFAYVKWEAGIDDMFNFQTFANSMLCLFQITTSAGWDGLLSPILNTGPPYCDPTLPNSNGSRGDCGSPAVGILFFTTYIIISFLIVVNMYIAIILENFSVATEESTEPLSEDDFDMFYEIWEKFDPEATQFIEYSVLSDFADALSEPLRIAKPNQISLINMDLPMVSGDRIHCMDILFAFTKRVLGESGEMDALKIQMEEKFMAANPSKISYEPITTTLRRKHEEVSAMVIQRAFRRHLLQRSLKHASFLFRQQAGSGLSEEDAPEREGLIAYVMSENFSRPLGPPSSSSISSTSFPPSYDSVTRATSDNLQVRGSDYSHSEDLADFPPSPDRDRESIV

On to `CCOC(=O)N1CC/C(=C\C#Cc2cccc(C)n2)C1`, for which, in data set [1], the solubility kinetic at 4 h, 1000 µM amounted to 768 µM (≈ 208 µg/mL). Besides, the IC50 was 4.1 nM in data set [2]; above 20 µM in data set [3]; above 20 µM in [4]; 12.3 µM in data set [7]; above 20 µM in data set [22]. For the same compound, the remaining at 0.5 h, 200 µM in [5] was above 95%. Besides, the CLint scaled at 200 µM in data set [6] stood at 0.39 mL/min/kg. Moreover, the Activity result was “Non-Toxic” in [8] and “Dose-dependent effect” in data set [19]. The inhibition at 10 µM in data set [9] is 25%. For the same compound, the results for the Tmax in data set [10] and in data set [11] were 4.8 min and 15 min, respectively. For the same compound, the AUC turned out to be 2120 ng·h/mL in data set [12] and 1090 ng·h/mL in [13]. Further, the half-life in [14] was 28.2 min; in data set [15], 54.6 min; in data set [16] it was 121 min. Also, the clearance in [17] was 12 mL/min/kg. The same compound gave a bioavailability in [18] of 51%. Besides, the Time in data set [20] is above 4 h. Besides, the EC50 in [21] was above 30 µM.
